Experiments:
Assay type in all cases: cell-based, Homo sapiens
hMC4R/TM4 hMC2R [1] = assay: cAMP accumulation; conditions: read-out: THIQ (EC50 (nM)); HEK293 cells, 1 h, 37°C, 1 mM IBMX; agonist
In short: (§1)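 HEK293 cells stably expressing FLAG-tagged hMC4R chimeras, with one TM swapped for the homologous hMC2R segment, were selected with G418. Cells were incubated in EBSS with test compound (10−10–10−6 M) and 10−3 M IBMX for 1 h at 37°C. The reaction was stopped with ice-cold ethanol and the supernatant dried under nitrogen at 55°C. Duplicate wells, three separate experiments; sigmoid variable-slope fit.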

hMC4R/TM6 hMC2R [2] = assay: cAMP accumulation; conditions: read-out: THIQ (EC50 (nM)); HEK293 cells, 1 h, 37°C, 1 mM IBMX; agonist
In short: as §1

hMC4R/TM4 hMC2R [3] = assay: […]-NDP-MSH displacement on transfected cells; conditions: read-out: THIQ Ki; whole HEK293 cells, MEM with 0.2% BSA, 1 h
hMC4R/TM3 hMC2R [4] = assay: […]-NDP-MSH displacement on transfected cells; conditions: read-out: THIQ Ki; whole HEK293 cells, MEM with 0.2% BSA, 1 h
hMC4R/TM5 hMC2R [5] = assay: cAMP accumulation; conditions: read-out: THIQ (EC50 (nM)); HEK293 cells, 1 h, 37°C, 1 mM IBMX; agonist
In short: as §1

hMC4R/TM2 hMC2R [6] = assay: […]-NDP-MSH displacement on transfected cells; conditions: read-out: THIQ Ki; whole HEK293 cells, MEM with 0.2% BSA, 1 h
hMC4R/TM6 hMC2R [7] = assay: […]-NDP-MSH displacement on transfected cells; conditions: read-out: THIQ Ki; whole HEK293 cells, MEM with 0.2% BSA, 1 h
hMC4R/TM2 hMC2R [8] = assay: cAMP accumulation; conditions: read-out: THIQ (EC50 (nM)); HEK293 cells, 1 h, 37°C, 1 mM IBMX; agonist
In short: as §1

hMC4R/TM5 hMC2R [9] = assay: […]-NDP-MSH displacement on transfected cells; conditions: read-out: THIQ Ki; whole HEK293 cells, MEM with 0.2% BSA, 1 h
hMC4R/TM3 hMC2R [10] = assay: cAMP accumulation; conditions: read-out: THIQ (EC50 (nM)); HEK293 cells, 1 h, 37°C, 1 mM IBMX; agonist
In short: as §1

EC50 (hMC4R/TM4 hMC2R [1]): 3.5 ± 0.3 nM | EC50 (hMC4R/TM6 hMC2R [2]): 2.8 ± 0.6 nM | EC50 (hMC4R/TM5 hMC2R [5]): 3.9 ± 0.4 nM | EC50 (hMC4R/TM2 hMC2R [8]): 3.1 ± 0.3 nM | EC50 (hMC4R/TM3 hMC2R [10]): 91 ± 6.2 nM
Compound: O=C(N[C@H](Cc1ccc(Cl)cc1)C(=O)N1CCC(Cn2cncn2)(C2CCCCC2)CC1)[C@H]1Cc2ccccc2CN1 [THIQ, N-(3R)-1 4-tetrahydroisoquinolinium-3-ylcarbonyl-(1R)-1-(4-chlorobenzyl)-2-4-cyclohexyl-4-(1H-1,2,4-triazol-1-ylmethyl)piperidin-1-yl-2-oxoethylamine]
Ki (hMC4R/TM4 hMC2R [3]): 7.2 ± 2.3 nM | Ki (hMC4R/TM3 hMC2R [4]): 76.2 ± 17.3 nM | Ki (hMC4R/TM2 hMC2R [6]): 6.2 ± 0.2 nM | Ki (hMC4R/TM6 hMC2R [7]): 5.3 ± 0.2 nM | Ki (hMC4R/TM5 hMC2R [9]): 6.7 ± 3.4 nM

Reference: article PMC3216638 (Regulatory peptides, 2009)
